Screens: PubChem, several laboratories
Rad51 HR inh: blocks human Rad51 in homologous recombination; Q06609; hRad51 DNA strand exchange, fluorescence dequenching; inhibition, % at 10 µM; actives 0.085% (n = 200,000);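 active means inhibition above 40% at the single screening dose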
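material = hRad51 filaments on single-stranded DNA | reagent = Donor/quencher-labelled 47-bp dsDNA substrate | compound = 10 µM final, single point | schedule = strand-exchange reaction 15 min at room temperature | measured by = fluorescein emission 520 nm, excitation 485 nm | read-out basis = % inhibition versus plate control and blank means | benchmarks = plate controls and plate blanks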
HSF1 activator: increases HSF-1 driven luciferase reporter signal; NIH3T3-HGL HSF-1 luciferase reporter, MG132, 8 h; 100% = twice DMSO control signal; activation, % at 9 µM; actives 1.7% (n = 300,000); AID 504408;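 active means mean replicate activation of at least 50% with a set share of replicates each reaching 50%; inconclusive means only one of those two conditions met; inactive means mean below 50% and too few replicates reaching it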
HSF1 inhib: HSF1 inhibition; NIH3T3-HGL HSE-luciferase, MG132-induced, luminescence 8 h; hits give low values; activity change, negative = inhibition, % at 7.5 µM (by protocol); actives 0.77% (n = 300,000);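 active means more than half of replicate wells show activity change below -50%, luminescence cut by over half; inconclusive means some wells, but at most half, below -50%; inactive means no replicate well below -50%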;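 further: luciferase reports HSF-1 transcriptional activity via heat shock element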
HSV augment: increases HSV replication in cells; HSV replication augmentation in cells, fold increase; actives 0.005% (n = 220,000); maximum fold increase; AID 1956; in the data active means maximum fold increase above about 1.5; inconclusive means no clear call, values can overlap the other calls; tested in PC3 cells
Hsp70 act: transcriptional activators of Hsp70; actives 0.04% (n = 200,000); AID 1203; activation, % at 10 µM; HeLa Hsp70 promoter luciferase reporter, luminescence; scaled: vehicle 0, proteasome-inhibitor control 100%;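 active means activation above the mean across all tested compounds plus 3 SD, cutoff set per campaign, cut at about 5.5% in these data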
MDM2 E3 inh: Mdm2 E3 ligase (human) inhibition; Q00987; cell-based MDM2 ubiquitination luciferase reporter, 2 h; 0 = plate control, 100 = twice control, blank-subtracted; signal enhancement, % at 5 µM; actives 0.11% (n = 210,000);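 active means signal enhancement of 30% or more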;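 further: luminescence tracks abundance of the self-degrading MDM2-luciferase fusion protein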
Target sequence (Q00987 whole entry, looked up, the tested form may be a part): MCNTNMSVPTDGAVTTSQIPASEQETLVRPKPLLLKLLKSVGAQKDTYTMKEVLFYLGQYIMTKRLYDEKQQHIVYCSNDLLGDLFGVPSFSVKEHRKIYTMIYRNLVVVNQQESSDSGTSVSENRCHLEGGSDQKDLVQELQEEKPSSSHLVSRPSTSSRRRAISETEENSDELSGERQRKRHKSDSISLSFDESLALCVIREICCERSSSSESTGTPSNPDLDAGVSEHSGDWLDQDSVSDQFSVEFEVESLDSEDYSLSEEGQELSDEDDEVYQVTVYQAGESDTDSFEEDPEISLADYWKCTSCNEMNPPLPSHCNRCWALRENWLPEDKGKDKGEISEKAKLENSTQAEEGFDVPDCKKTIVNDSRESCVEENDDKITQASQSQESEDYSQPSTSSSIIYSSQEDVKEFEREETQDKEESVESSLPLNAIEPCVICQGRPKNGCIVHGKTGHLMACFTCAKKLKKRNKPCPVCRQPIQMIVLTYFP
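test system = mammalian cells stably expressing self-ubiquitinating, self-degrading MDM2 E3–luciferase fusion | quantity = 2000 cells/well | incubation = cell settling 4 h, compound treatment 2 h, both 37 °C | signal = luminescence with SteadyLite reagent, 15 min at room temperature | evaluation = % enhancement relative to plate controls after blank subtraction | benchmarks = plate controls and plate blanks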
Each line names hits and unclear results; the compound was inactive in the other large screens. Only some compounds are listed: those with a hit (about 2.6% of all), similar ones and a draw of the others.

COc1ccc(C2CC(C)(c3ccc(OC)cc3)Nc3ccccc3N2)cc1 (configuration not stated)	HSF1 activator 58.1 (no result: Rad51 HR inh, Hsp70 act)
COc1ccc(-n2nc(C(=O)NCC(=O)NCc3ccccc3OC)c3ccccc3c2=O)c(OC)c1	HSF1 inhib -60
COC(=O)c1cc(COc2ccc3c4c(c(=O)oc3c2)CCCC4)c(C)o1	none (no result: Rad51 HR inh, HSV augment)
CCOc1ccc(C(=O)/C=C/c2ccc(OC)c(OC)c2)cc1	none
CC1CN(C(=O)c2ccc(-c3ccccc3Cl)o2)CC(C)O1 (configuration not stated)	none (no result: Rad51 HR inh, HSV augment, Hsp70 act, MDM2 E3 inh)
CCCn1c(-c2nonc2N)nc2ccccc21	none
CCCCN(C(=O)c1cccc(S(=O)(=O)N2CCCCC2)c1)C1CCS(=O)(=O)C1 (configuration not stated)	none (no result: Rad51 HR inh, HSV augment, Hsp70 act, MDM2 E3 inh)
S=C(NCCc1ccccc1)NN=C1CCCCCC1	HSF1 activator 67
O=C1N/C(=C/c2ccc(N3CCOCC3)o2)C(=O)N1c1ccccc1	MDM2 E3 inh 47 (no result: HSF1 activator, HSF1 inhib)
Cc1ccc(NC(=O)c2cc(C)on2)cc1	none
COc1ccc(C(=O)CN2C(=O)c3ccccc3S2(=O)=O)cc1	HSF1 inhib -64.8 (no result: Hsp70 act)
CN(c1ccccc1)c1ccc(/C=C/[N+](=O)[O-])cc1	HSF1 activator 198
O=c1c2sccc2n(Cc2cccc(F)c2)c(=O)n1-c1ccc(F)cc1	none
COC(=O)CCN1CCc2cc(N=Nc3ccc([N+](=O)[O-])cc3)ccc21	HSF1 inhib -63 (no result: Hsp70 act)
CCC1CCCCN1C(=O)c1cc2c(=O)n3cccc(C)c3nc2s1 (configuration not stated)	HSF1 inhib -64.2 (no result: Rad51 HR inh, HSV augment, Hsp70 act, MDM2 E3 inh)
CC(C)(C)c1nc(SCC(=O)Nc2ccc(N3CCOCC3)cc2)c2ccccc2n1	HSF1 activator 58
O=c1c2ccccc2sc2nc(C3CCCCC3)n(Cc3ccco3)c(=O)c12	HSF1 activator 86 (no result: Rad51 HR inh, HSV augment)
COC(=O)c1cc(COc2ccc3oc(C)c(C(=O)OC(C)C)c3c2)c(C)o1	HSF1 inhib -80
CCn1c(SCC(=O)N/N=C/C=C/c2ccco2)nnc1-c1ccc(OC)cc1	none
O=C(NCCn1cccn1)C1CCC(=O)N(CCc2cccc(F)c2)C1 (configuration not stated)	HSF1 activator 51.1 (no result: Rad51 HR inh, HSV augment, Hsp70 act, MDM2 E3 inh)
COc1cccc(NC(=O)COc2ccccc2C(N)=O)c1	HSF1 activator 71
Cc1ccc(OCc2nnc(SC(C)C(=O)O)n2-c2ccccc2)cc1 (configuration not stated)	HSF1 inhib -63.0 (no result: Rad51 HR inh, HSV augment, Hsp70 act, MDM2 E3 inh)
CCN(CC)c1ccc(/C=C2\C(=O)c3ccc(C(=O)O)cc3C2=O)cc1	HSV augment inconclusive, MDM2 E3 inh 78.7 (no result: HSF1 activator, HSF1 inhib)
CCCN(CCC)CCNc1c(NC2CCN(C(=O)OCC)CC2)c(=O)c1=O	MDM2 E3 inh 47.7
Cc1ccc(C(=O)N2CCN3C(=O)c4ccccc4C23c2ccc(Cl)cc2)cc1 (configuration not stated)	none
COc1ccc(C(=O)CN2C(=O)c3ccccc3S2(=O)=O)cc1Br	none (no result: Rad51 HR inh, HSV augment, Hsp70 act, MDM2 E3 inh)
C=CCOc1c(Br)cc(/C=N/Nc2ccc(C(=O)O)cc2)cc1OCC	HSF1 inhib -53
O=C(O)C(Cc1c[nH]c2ccccc12)N1CCS(=O)(=O)CC1 (configuration not stated)	none
O=C(NC1CCCC1)C1CCN(C(=O)c2ccc(Cl)cc2)CC1	HSF1 activator 54 (no result: Rad51 HR inh, HSV augment, Hsp70 act, MDM2 E3 inh)
O=C(CCl)N1CCN2C(=O)c3ccccc3C12c1ccc(Cl)cc1 (configuration not stated)	HSF1 activator 76
O=C(c1ccco1)N1CCN(c2nc(C3CC3)nc3c2nnn3Cc2ccccc2Cl)CC1	none (no result: MDM2 E3 inh)
Cc1ccc(C(=O)C(C(=O)/C=C/c2ccccc2)=C2SCCCS2)cc1	HSF1 activator 135.8
CC(=O)N1CCn2c3c(c4cc(C)ccc42)CCCC31 (configuration not stated)	none
COc1cc2sc3ccc(C#CC4(O)CCCCC4)cc3c(=O)c2cc1OC	HSF1 inhib -59 (no result: Hsp70 act, MDM2 E3 inh)
COc1ccc(NC(=S)Nc2ccc(OC)cc2OC)c(OC)c1	none
Cn1cnnc1Sc1ccc(/C=C/C(=O)c2ccc(O)cc2)cc1[N+](=O)[O-]	HSF1 activator 58
Cc1nnc(SCC(=O)Nc2ccc([N+](=O)[O-])cc2)n1CC1CCCO1 (configuration not stated)	none (no result: Rad51 HR inh, HSV augment, Hsp70 act, MDM2 E3 inh)
CCCS(=O)(=O)Nc1ccc2cn[nH]c2c1	none
CCCCC(=O)OCC(=O)c1[nH]c(C)c(C(=O)OCC)c1C	HSF1 activator 76
O=[N+]([O-])c1c(Nc2cccc(O)c2)cc(Cl)c2nonc12	HSF1 activator 164 (no result: Rad51 HR inh, HSV augment, Hsp70 act, MDM2 E3 inh)
CC(=O)Nc1ccc(NC(=S)NC(=O)/C=C/c2ccc(Cl)cc2)cc1	none
O=C(Nc1ccccc1N1CCCC1)C1CCN(C(=O)c2ccc(Cl)cc2)CC1	none (no result: Rad51 HR inh, HSV augment, Hsp70 act, MDM2 E3 inh)
COc1ccc(-c2cc(C(F)(F)F)nc(SCC(=O)NCc3cnn(C)c3C)n2)cc1OC	MDM2 E3 inh 35
COc1ccc(C2=NN(C(=O)CSc3nc(=O)n4cc(C)ccc4n3)C(c3ccc(C)cc3)C2)cc1 (configuration not stated)	none (no result: Rad51 HR inh, HSV augment, Hsp70 act, MDM2 E3 inh)
CC(=O)NCCn1ccc2ccccc21	HSF1 activator 60
CCc1ccc(NS(=O)(=O)c2cccc3nonc23)cc1	none
Cc1nc2sccc2c(=O)n1N	none
O=C(CNC(=O)c1ccccc1)NCC(=O)OCC(=O)c1ccc(F)cc1	none (no result: Rad51 HR inh)
Cc1noc(C)c1COc1ccc(C(=O)OCC(=O)Nc2c(C)n(C)n(-c3ccccc3)c2=O)cc1	HSF1 inhib -56
COc1cccc(-n2cnc3sc(-c4ccccc4)cc3c2=O)c1	HSF1 activator 53.9 (no result: Rad51 HR inh, HSV augment, Hsp70 act, MDM2 E3 inh)
CCC(=O)NS(=O)(=O)c1ccc(-c2c(-c3ccccc3)noc2C)cc1	none (no result: HSF1 activator, HSF1 inhib, Hsp70 act, MDM2 E3 inh)
C[C@]12C=CC(=O)C=C1CC[C@H]1[C@@H]3C[C@@H](O)[C@](O)(C(=O)CO)[C@@]3(C)C[C@H](O)[C@@]12F	none (no result: MDM2 E3 inh)
Cc1ccc(CSc2nc(N)cc(N)n2)cc1	none (no result: Rad51 HR inh, HSV augment, Hsp70 act, MDM2 E3 inh)
O=C1c2ccccc2C(=O)N1CCC(=O)N1CCCc2ccccc21	HSF1 activator 58
CCOc1ccc(Nc2ccnc3cc(Cl)ccc23)cc1	none (no result: Hsp70 act)
C=CCn1c(=O)c2c(nc(-n3nc(C)cc3C)n2C)n(C)c1=O	none (no result: Rad51 HR inh, HSV augment, Hsp70 act, MDM2 E3 inh)
Cc1cccc(N2CCN(C3=NC(=O)C(Cc4ccccc4)S3)CC2)c1 (configuration not stated)	none
CC(C(=O)NCc1ccco1)n1nc(-c2ccccc2)c2cc(Cl)ccc21 (configuration not stated)	none
CC(=O)c1sc(NCc2ccccc2)nc1C	none (no result: Rad51 HR inh, HSV augment, Hsp70 act, MDM2 E3 inh)
NC(=O)c1ccccc1OCc1nnc(-c2ccccc2Br)o1	none (no result: Rad51 HR inh, HSV augment, Hsp70 act, MDM2 E3 inh)
O=[N+]([O-])c1ccc(-c2cnc(SC(c3ccccc3)c3ccccc3)[nH]2)cc1	none
COc1ccc(CNC(=O)CN2C(=O)CCSc3ccc(S(=O)(=O)N4CCCC4)cc32)cc1	none (no result: Rad51 HR inh, HSV augment, Hsp70 act, MDM2 E3 inh)
CC12CCC(=O)N1C(C(=O)NNC(=O)COc1ccc(Br)cc1)CS2 (configuration not stated)	none (no result: Rad51 HR inh, HSV augment, Hsp70 act, MDM2 E3 inh)
